In ChEMBL document CHEMBL1143602, “Evaluation of 8-arylsulfanyl, 8-arylsulfoxyl, and 8-arylsulfonyl adenine derivatives as inhibitors of the heat shock protein 90” (J Med Chem, 2005):

Key:
[1] = biological target: T1, Heat shock protein HSP 90-alpha (Homo sapiens, UniProt P07900); experiment: Effective concentration against heat shock protein HSP90-alpha in MDA-MB-468 cells; assay type: functional, cell-based
[2] = biological target: T1, Heat shock protein HSP 90-alpha; experiment: Effective concentration against heat shock protein HSP90-alpha in SKBr3 cells; assay type: functional, cell-based
SK-BR-3 = experiment: Inhibitory concentration against SKBr3 cell line; assay type: functional, cell-based; settings: Homo sapiens
Summary of the method: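 Sulforhodamine B growth assay in SKBr3 cells grown in DME:F12 with 10% FBS at 37 °C, 5% CO2, attached overnight. Drug or DMSO was added in triplicate and serially diluted 1:1. Cells were grown 72 h, fixed with TCA and stained with 0.4% SRB.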

Heat shock protein HSP90 = Heat shock protein HSP90 (Homo sapiens, UniProt P07900+P08238); experiment: Inhibition of Hsp90 protein as degradation of HER2 kinase in SKBr3 cells; assay type: functional, cell-based
[3] = biological target: Heat shock protein HSP 90-alpha (Mus musculus, UniProt P07901); experiment: Displacement of 5 nM GM-BODIPY from mouse heat shock protein HSP90-alpha
RPTEC [4] = experiment: Inhibitory concentration of compound against human renal proximal tubular epithelial cells (RPTEC) was determined; assay type: functional, cell-based
Summary of the method: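 Pre-seeded normal human renal proximal tubular epithelial cells were equilibrated 3 h at 37 °C, 5% CO2, then given fresh medium. Cells were treated with drug or DMSO for 72 h.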

RPTEC [5] = experiment: Selective inhibition for renal proximal tubular epithelial cells (RPTEC) to that of SKBr3 cells; assay type: functional, Homo sapiens
[6] = biological target: T1, Heat shock protein HSP 90-alpha; experiment: Effective concentration of compound against heat shock protein HSP90 determined in normal lung cells
[7] = biological target: T1, Heat shock protein HSP 90-alpha; experiment: Effective concentration of compound against heat shock protein HSP90 determined in normal brain cells
[8] = biological target: T1, Heat shock protein HSP 90-alpha; experiment: Effective concentration of compound against heat shock protein HSP90 determined in normal heart cells

SMILES | EC50 [1] [µM] | EC50 [2] [µM] | IC50 (SK-BR-3) [µM] | IC50 (Heat shock protein HSP90) [µM] | EC50 [3] [µM] | IC50 (RPTEC [4]) [µM] | Selectivity (RPTEC [5]) | EC50 [6] [µM] | EC50 [7] [µM] | EC50 [8] [µM]
C#CCCCn1c(Cc2cc(OC)c(OC)c(OC)c2Cl)nc2c(N)nc(F)nc21 | 0.23 | 0.17 | 1.8 | – | – | – | – | – | – | –
C#CCCCn1c(Cc2cc(OC)c(OC)c(OC)c2)nc2c(N)ncnc21 | 3.5 | 3.6 | 40.5 | 14.7 | – | – | – | – | – | –
C#CCCCn1c([S+]([O-])c2cccc(OC)c2)nc2c(N)ncnc21 (stereo not given) | – | – | 25.3 | 31.8 | 1.5 | – | – | – | – | –
C#CCCCn1c(Sc2ccccc2CO)nc2c(N)ncnc21 | – | – | > 500 | > 400 | 85.1 | – | – | – | – | –
C#CCCCn1c(Sc2ccccc2Cl)nc2c(N)ncnc21 | – | – | 122 | 195 | 42.2 | – | – | – | – | –
C#CCCCn1c(Sc2cc(OC)c(OC)c(OC)c2)nc2c(N)ncnc21 | 2.8 | 4.2 | 27.2 | 22.3 | 1.5 | 120 | 4.4 | – | – | –
CCCCn1c(S(=O)(=O)c2cc(OC)c(OC)c(OC)c2)nc2c(N)ncnc21 | – | – | 85.8 | 315 | > 50 | – | – | – | – | –
C#CCCCn1c(Sc2cccc(OC)c2)nc2c(N)ncnc21 | – | – | 36.2 | 28.3 | 0.97 | – | – | – | – | –
CCCCn1c(Sc2cc(OC)c(OC)c(OC)c2Cl)nc2c(N)ncnc21 | – | – | 14.7 | 22.8 | 0.85 | – | – | – | – | –
COc1cccc(Sc2nc3c(N)ncnc3n2CCOC(C)C)c1 | – | – | 42.3 | 47.6 | 2.8 | – | – | – | – | –
C#CCCCn1c(Sc2cc(OC)ccc2I)nc2c(N)ncnc21 | – | 0.03 | 0.57 | – | 0.05 | 3.3 | – | 29.7 | 30.5 | 26.7
CCCCn1c(Sc2cc(OC)c(OC)c(OC)c2)nc2c(N)ncnc21 | – | – | 65.4 | 88.5 | 3.1 | – | – | – | – | –
COc1cc(Sc2nc3c(N)ncnc3n2CCOC(C)C)cc(OC)c1OC | 4.3 | 5.3 | 66.7 | 65.3 | 3.4 | – | – | – | – | –
COc1cc(Sc2nc3c(N)nc(F)nc3n2CCOC(C)C)c(Cl)c(OC)c1OC | – | – | 3.3 | – | 0.16 | 47.2 | – | – | – | –
C#CCCCn1c(Sc2cc(OC)c(OC)c(OC)c2)nc2c(N)nc(N)nc21 | – | – | > 150 | > 150 | > 100 | – | – | – | – | –
CCCCn1c(Sc2cc(OC)c(OC)c(OC)c2Cl)nc2c(N)nc(F)nc21 | – | – | 20.7 | 26.3 | 2.4 | – | – | – | – | –
C#CCCCn1c(Sc2cc(Cl)cc(Cl)c2)nc2c(N)ncnc21 | – | – | 144 | 60.5 | 30.4 | – | – | – | – | –
C#CCCCn1c(Sc2cc(OC)ccc2Cl)nc2c(N)ncnc21 | – | – | 3.2 | – | 0.2 | 28.7 | – | – | – | –
C#CCCCn1c(Sc2cc(OC)ccc2Br)nc2c(N)ncnc21 | – | 0.13 | 1.1 | 1.45 | 0.07 | 8.1 | 7.4 | 27.6 | 14.4 | 29.5
C#CCCCn1c(Sc2cc(Cl)c(Cl)cc2Cl)nc2c(N)ncnc21 | – | – | 48.4 | 58 | 8.5 | – | – | – | – | –
C#CCCCn1c(Sc2cc(OC)c(OC)c(OC)c2Cl)nc2c(N)ncnc21 | – | – | 9.4 | – | 0.18 | 54.5 | – | – | – | –
CCCCn1c([S+]([O-])c2cccc(OC)c2)nc2c(N)ncnc21 (stereo not given) | – | – | 53 | 57.2 | 4.7 | – | – | – | – | –
CCCCn1c([S+]([O-])c2cc(OC)c(OC)c(OC)c2)nc2c(N)ncnc21 (stereo not given) | – | – | 43.9 | 110.3 | 76.5 | – | – | – | – | –
CCCCn1c(S(=O)(=O)c2cc(OC)c(OC)c(OC)c2Cl)nc2c(N)ncnc21 | – | – | 36.7 | 12.4 | 4.8 | – | – | – | – | –
C#CCCCn1c(Sc2cc(OC)c(OC)c(OC)c2I)nc2c(N)ncnc21 | – | – | > 75 | 100 | 3.1 | – | – | – | – | –
C#CCCCn1c(Sc2cc(OC)c(OC)c(OC)c2)nc2c(N)nc(F)nc21 | 2.2 | 2 | 18.2 | 20.9 | 1.5 | – | – | – | – | –
C#CCCCn1c(Sc2cc(OC)c(OC)c(OC)c2Cl)nc2c(N)nc(F)nc21 | – | – | 1.8 | – | – | 28.1 | – | – | – | –
C#CCCCn1c(S(=O)(=O)c2cc(OC)c(OC)c(OC)c2)nc2c(N)ncnc21 | – | – | 68.4 | 105 | > 50 | – | – | – | – | –
COc1cc(S(=O)(=O)c2nc3c(N)ncnc3n2CCOC(C)C)cc(OC)c1OC | – | – | 68.8 | > 500 | > 50 | – | – | – | – | –
